Measurements collected from several papers.
Lines come from different studies, so protocols differ.

| SMILES | cell line | read-out | mode | method | time | quantity | value |
| --- | --- | --- | --- | --- | --- | --- | --- |
| COc1cccc2c1C(=O)c1c(O)c3c(c(O)c1C2=O)C[C@@](O)(C(=O)CO)C[C@@H]3O[C@H]1C[C@H](N)[C@H](O)[C@H](C)O1 | C6 | cell growth or viability | – | SRB | 72 h | IC50 | 500 nM |
| Cc1c2cnccc2c(C)c2c1c1ccccc1n2CCCCCCNCc1ccccc1 | MDA-MB-468 | cell growth or viability | – | MTT | – | IC50 | 720 nM |
| COc1ccc2c(c1)c(C(=O)C(=O)NCCc1c[nH]c3ccccc13)cn2Cc1ccc(Cl)cc1 | C4-2 | cell growth or viability | – | MTT | – | IC50 | > 100000 nM |
| CC(C)[C@@H]1NC(=O)[C@H](C)OC(=O)[C@@H](C(C)C)NC(=O)[C@@H](C(C)C)OC(=O)[C@H](C(C)C)NC(=O)[C@H](C)OC(=O)[C@@H](C(C)C)NC(=O)[C@@H](C(C)C)OC(=O)[C@H](C(C)C)NC(=O)[C@H](C)OC(=O)[C@@H](C(C)C)NC(=O)[C@@H](C(C)C)OC1=O | C6 | cell growth or viability | – | SRB | – | IC50 | 24 nM |
| Cn1cncc1[C@@](N)(c1ccc(Cl)cc1)c1ccc2c(c1)c(-c1cccc(Cl)c1)cc(=O)n2C | HN-6 | cell growth or viability | – | – | 72 h | IC50 | 2270 nM |
| c1ccc([C@@H]2C[C@H]2NC2CCNCC2)cc1 | MV4-11 | cell growth or viability | – | resazurin | 96 h | EC50 | 0.48 nM |
| O=C(O)C(Cl)Cl | BCPAP | cell growth or viability | – | MTT | 72 h | IC50 | > 50000 nM |
| O=C(NCCc1c[nH]c2ccccc12)C(=O)c1cn(Cc2ccc(Cl)cc2)c2ccc(F)cc12 | C4-2 | cell growth or viability | – | MTT | – | IC50 | > 100000 nM |
| c1ccc2c(NCCCCCCNc3c4ccccc4nc4ccccc34)c3ccccc3nc2c1 | MDA-MB-468 | cell growth or viability | – | MTT | – | IC50 | 96 nM |
| CCn1cc(C(=O)C(=O)NCCc2c[nH]c3ccccc23)c2ccccc21 | C4-2 | cell growth or viability | – | MTT | – | IC50 | > 100000 nM |
| COc1cc(O)c2c(=O)c(OC)c(-c3ccc(O)cc3)oc2c1 | RBL-2H3 | degranulation | inhibitor | – | – | IC50 | 80400 nM |
